Shown are actives, neighbours in structure and some others; about 1.6% of the full set was active somewhere.
MT1-MMP act inh = blockers of MT1-MMP proenzyme processing, primary screen, HT1080 RFP-PRO-GFP cells, GFP/RFP fluorescence. Matrix metalloproteinase-14 (Homo sapiens), P50281. GFP/RFP ratio fluorescence, overnight; percent of plate control window, DMSO zero. GFP/RFP ratio change, % at 20 µM. 360,000 tested, 0.061% active. AID 651647, 2012;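 active = GFP/RFP ratio change of at least 30% with cell ATP level not reduced by more than half and red fluorescence within 50% of control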
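Assay system: HT1080 RFP-PRO-GFP cells. Benchmarks: DMSO vehicle wells and RFP-L50D-GFP reporter cell wells. Times: overnight cell settling, then overnight compound exposure, 37 °C, 5% CO2. Compound: 20 µM single dose, 1% DMSO. Read-out basis: GFP/RFP fluorescence ratio.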
p-CIP stab down = p/CIP-EGFP fusion destabilizers, primary screen, fluorescence, F442A cells; Q05BA5; 16 h; decrease of EGFP signal, % at 10 µM; 290,000 tested, 0.01% active;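 active = EGFP signal decrease of at least 30% at 10 µM or well 3 SD below plate mean, unless failing retest; inactive = the rest, including hits failing retest or dose response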
SKN-1 block = suppressors of acrylamide-induced Pgst-4::GFP reporter in worms, primary screen, SKN-1 inhibitor project, whole organism, uHTS, GFP/RFP fluorescence ratio, strain VP596 | C. elegans VP596 Pgst-4::GFP/RFP ratio, 24 h | inhibition, % at 21.8 µM | 360,000 tested, 0.49% active;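 active = interference check ratio from 0.5 to 1.5 plus GFP to RFP signal ratio inhibition reaching or exceeding a fixed threshold, cut at about 30% in these data, passing the limit was not always enough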
MsrA inh = bovine MsrA enzyme inhibitors, primary screen, biochemical, absorbance, HTS; inhibition, % at 15.5 µM; 360,000 tested, 0.75% active; purified bovine MsrA, absorbance read-out; Methionine sulfoxide reductase A (Bos taurus); in the data active = inhibition above about 4.5%
bovine MsrA act = bovine MsrA enzyme activators, primary screen, biochemical, absorbance, HTS. Methionine sulfoxide reductase A (Bos taurus). purified bovine MsrA, absorbance read-out. activation, % at 10.6 µM. 360,000 tested, 0.3% active; in the data active = activation above about 7.5%
Each line names hits and unclear results; the compound was inactive in the other large screens.

Cc1cc2c(=Cc3ccc(N(C)C)cc3)c3ccccc3n2[n+]1C	none (no result: p-CIP stab down)
CCN(CC)CCN(Cc1cc2cc3c(cc2[nH]c1=O)OCCO3)C(=S)NCC1CCCO1 (stereo not drawn)	none
O=C(CC1CCCC1)N[C@H](C(=O)N1CCC[C@H]1C(=O)NC1CCCC1)c1ccccc1	none (no result: MT1-MMP act inh, p-CIP stab down, SKN-1 block, bovine MsrA act)
COCc1[nH]nc2c1C(c1ccc3c(c1)OCO3)N(Cc1ccccc1)C2=O (stereo not drawn)	none (no result: MT1-MMP act inh, p-CIP stab down, SKN-1 block, bovine MsrA act)
CCn1ncc([N+](=O)[O-])c1C(=O)Nc1nc2cccc(C)c2s1	none
O=C(/C=C/Sc1ccccc1)c1ccccc1	SKN-1 block 81
C[C@H](CO)N1C[C@H](C)[C@@H](CN(C)S(=O)(=O)c2ccc3c(c2)OCCCO3)OCc2cnnn2CCCC1=O	none (no result: p-CIP stab down)
Cc1c(-c2csc(N)n2)c2ccccc2n1C	SKN-1 block 37
COc1ccc(S(=O)(=O)N(CC(=O)N2CCN(c3ccccc3OC)CC2)c2ccccc2)cc1	SKN-1 block 37 (no result: MsrA inh)
O=C(N[C@@H](Cc1cccnc1)C(=O)N1CCC[C@H]1C(=O)NCCc1ccccc1Cl)c1ccc(Cl)c(Cl)c1	none (no result: MT1-MMP act inh, p-CIP stab down, SKN-1 block, bovine MsrA act)
COC(=O)c1ccc(Nc2cc(C)nc3ncnn23)cc1	SKN-1 block 37
O=c1c2ccccc2ccc2ccccc12	SKN-1 block 35 (no result: p-CIP stab down)
O=C(COC(=O)c1cccc(S(=O)(=O)N2CCOCC2)c1)Nc1ncc(C(F)(F)F)cc1Cl	SKN-1 block 42
COc1ccc(/C=N/NC(=O)Cc2csc(Nc3cccc(C(F)(F)F)c3)n2)cc1C	SKN-1 block 37
Nc1ccc2c(c1)sc1ccccc12	SKN-1 block 54
O=C1CCC(NC(=O)Cc2ccccc2)C(=O)N1 (stereo not drawn)	none (no result: MT1-MMP act inh, p-CIP stab down, SKN-1 block, bovine MsrA act)
O=C(CC1Sc2ccccc2NC1=O)NNc1cc(Cl)ccc1Cl (stereo not drawn)	SKN-1 block 40 (no result: p-CIP stab down)
CCc1ccc(-c2nc(-c3ccncc3)no2)cc1	SKN-1 block 48
COC(=O)c1c(NC(=O)CN2CCN(Cc3ccc4c(c3)OCO4)CC2)sc(C)c1C	SKN-1 block 36
Fc1ccc(-c2csc(N3CCSCC3)n2)cc1	SKN-1 block 41
COc1cccc(CNC(=O)[C@H]2CCCN2C(=O)[C@H]2CCCN2C(=O)c2c(F)cccc2F)c1	none (no result: MT1-MMP act inh, p-CIP stab down, SKN-1 block, bovine MsrA act)
COc1ccc(OC)c(NC(=S)NCCN2CCOCC2)c1	none
CC1CCCN(CCCNC(=O)c2coc3nc4ccccc4nc23)C1 (stereo not drawn)	none
CC1=Nc2ccc(C)cc2/C1=C/c1c(N)n2nc(CC(=O)N3CCOCC3)sc2nc1=O	SKN-1 block 38
CCOc1ccc(-c2nc(-c3cccnc3)no2)cc1	SKN-1 block 53
CC(C)(C)S(=O)N1C[C@@H]2CC(=O)C=C2[C@H]1CCO (stereo partly drawn)	none (no result: MT1-MMP act inh, p-CIP stab down, SKN-1 block, bovine MsrA act)
O=C(Nc1ccc2oc(-c3ccccc3)nc2c1)c1cccnc1	SKN-1 block 39
COc1cccc(C(=O)N[C@H](C(=O)N2CCC[C@H]2C(=O)NCc2ccccc2)C(C)C)c1	none (no result: MT1-MMP act inh, p-CIP stab down, SKN-1 block, bovine MsrA act)
Cc1ccc(CN2CC(N3CCC[C@@H]3C)CS2(=O)=O)cc1 (stereo partly drawn)	none (no result: MT1-MMP act inh, p-CIP stab down, SKN-1 block, bovine MsrA act)
COC(=O)N1C[C@H](OC)[C@H]2C[C@@H]1c1ccccc1O2	none (no result: MT1-MMP act inh, p-CIP stab down, SKN-1 block, bovine MsrA act)
NC(=O)c1ncn([C@@H]2O[C@H](C(=O)N[C@H](Cc3c[nH]c4ccccc34)C(=O)N3CCN(C(=O)C4CC4)CC3)[C@@H](O)[C@H]2O)n1	none (no result: MT1-MMP act inh, p-CIP stab down, SKN-1 block, bovine MsrA act)
CCOC(=O)c1cc2ccc(OC)cc2oc1=O	MsrA inh 4.6
CCCn1cnc2cc(NCc3cccc(OC)c3O)ccc21	SKN-1 block 35
COC(=O)c1c2c(nc3ccccc13)CCC2	SKN-1 block 41
Cc1ccc(N=C/C(C(=O)C(F)(F)F)=C(\O)c2ccco2)cc1Cl	SKN-1 block 57
C[C@@H]1C=CCCO[C@]12C(=O)N(Cc1ccc(F)cc1)c1ccccc12	none (no result: MT1-MMP act inh, p-CIP stab down, SKN-1 block, bovine MsrA act)
CCOc1ccc2nc(NC(=O)c3ccc(S(=O)(=O)N4CCOCC4)cc3)sc2c1	SKN-1 block 35
Cc1c(C(=O)N(Cc2ccccc2)C2CCS(=O)(=O)C2)oc2ccccc12 (stereo not drawn)	none
CSc1ccc(NC(=O)NCCCN2CCN(c3ccccc3F)CC2)cc1	SKN-1 block 33 (no result: MsrA inh)
Cc1cccc(-c2n[nH]c(=S)n2/N=C/C=C/c2ccco2)c1	none
COCCN1Cc2cc(C(=O)OC)c3c(c2C1=O)c1cc(OC)ccc1n3C(=O)c1ccccc1	none (no result: MT1-MMP act inh, p-CIP stab down, SKN-1 block, bovine MsrA act)
CCN(CC)S(=O)(=O)c1ccc2c(c1)nc(SC(C)C(N)=O)n2-c1ccc(OC)cc1 (stereo not drawn)	SKN-1 block 29
CCN(CC(=O)Nc1ccccc1C(F)(F)F)C(=O)Cc1cccs1	none (no result: p-CIP stab down)
COc1ccc(N2CCN(Cc3nc(N)nc(Nc4ccc(C)c(Cl)c4)n3)CC2)cc1	SKN-1 block 36
CCSc1nc2sc3c(c2c(=O)n1-c1ccccc1)CCN(C)C3	none
O=C(/C=C/Nc1ccc(F)cc1Br)c1ccccc1	SKN-1 block 37
COC(=O)c1cc2c(c3c4cc(F)ccc4n(S(=O)(=O)c4ccccc4)c13)C(=O)N(Cc1ccccc1)C2	none (no result: MT1-MMP act inh, p-CIP stab down, SKN-1 block, bovine MsrA act)
O=C(Cn1nnc(N2CCCCC2)n1)NN=Cc1ccccc1O	none (no result: MT1-MMP act inh, p-CIP stab down, SKN-1 block, bovine MsrA act)
COc1cc(/C=N/NC(=O)c2nnn(-c3nonc3N)c2-c2cccs2)ccc1O	none
COC(=O)C1=C(C)N(Cc2ccc(C(F)(F)F)cc2)C(=NCc2ccccc2)NC1c1ccc(C(F)(F)F)cc1 (stereo not drawn)	none (no result: MT1-MMP act inh, p-CIP stab down, SKN-1 block, bovine MsrA act)
CN(C)C(=O)N1CCN(C(=O)[C@H]2O[C@@H](n3ccc(N)nc3=O)[C@H](O)[C@@H]2O)CC1	none (no result: MT1-MMP act inh, p-CIP stab down, SKN-1 block, bovine MsrA act)
CCC(c1nnnn1CCOC)N1CCN(Cc2ccccc2)CC1 (stereo not drawn)	SKN-1 block 36 (no result: MT1-MMP act inh)
CCOC(=O)N1CCN(C(=O)c2cnn3c(C(F)F)cc(-c4ccc(C)cc4)nc23)CC1	none
O=C(NC(=S)NNC(=O)c1ccccc1O)c1ccco1	none
c1ccc(CCNc2ncnc3c2cnn3-c2ccccc2)cc1	SKN-1 block 35
COC(=O)C1CCN(C2CN(Cc3cn(Cc4ccc(C(F)(F)F)cc4)nn3)S(=O)(=O)C2)CC1 (stereo not drawn)	none (no result: MT1-MMP act inh, p-CIP stab down, SKN-1 block, bovine MsrA act)
CCOc1ccc2nc(NC(=O)c3ccco3)sc2c1	SKN-1 block 35
O=[N+]([O-])c1ccc(COc2ccc(CN3CCOCC3)cc2)cc1	none (no result: p-CIP stab down)
O=C1C=CC(=O)c2c(O)c(N3CCN(CCOCCO)CC3)c(Br)c(O)c21	SKN-1 block 47 (no result: p-CIP stab down)
Brc1ccc(-c2noc(-c3ccccn3)n2)o1	SKN-1 block 66
CCC1OC2(C)OC(=N)C1(C#N)C(C#N)(C#N)C2c1ccccc1 (stereo not drawn)	SKN-1 block 47
COC(=O)C1=C(C)NC(=S)NC1c1ccc(Br)cc1 (stereo not drawn)	none (no result: MT1-MMP act inh, p-CIP stab down, SKN-1 block, bovine MsrA act)
O=C(Nc1sc2c(c1C(=O)c1ccc(Cl)cc1)CCCC2)c1cccnc1	SKN-1 block 35
